≈ marks a conversion by molar mass, not a printed value. Each block holds one compound with its values, some of them ahead of it. Calls of active or inactive are those of the source. The calls are words filed in the database; no cut-off is given here.
Legend:
[1] = target: T1, Macrophage migration inhibitory factor (Homo sapiens, UniProt P14174); test: Binding affinity to C-terminal His-tagged recombinant human MIF expressed in Escherichia coli BL21 (DE3) at 200 nM by fluorescence assay
T1 sequence (P14174 whole entry): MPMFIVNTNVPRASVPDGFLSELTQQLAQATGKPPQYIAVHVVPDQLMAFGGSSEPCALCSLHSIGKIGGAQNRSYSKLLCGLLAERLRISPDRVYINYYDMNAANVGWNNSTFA
Method in brief: (§1)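 Equal volumes of fluorophore (diluted from 10 mM DMSO stock to 200 nM in PBS pH 7.4) and MIF dilution series (16–8000 nM) mixed, 10 min at room temperature; fluorescence read at Ex/Em 340/460 nm or 355/455 nm; KS from hyperbolic fit of specific binding curve; n = 3.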

[2] = target: T2, Macrophage migration inhibitory factor (Homo sapiens) (UniProt P14174); test: Binding affinity to C-terminal His-tagged recombinant human MIF expressed in Escherichia coli BL21 (DE3) assessed as fluorescence quenching at 50 nM by fluorescence assay; method in brief: as §1
T2 sequence (whole entry): T1 sequence (P14174 whole entry)

[3] = target: Albumin (Bos taurus, UniProt P02769); test: Binding affinity to bovine serum albumin assessed as fluorescence quenching at 50 nM by fluorescence assay; format: ADME; conditions: cattle, isolated protein, 0.05 µM
Method in brief: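 Control for non-specific quenching: 50 nM fluorophore titrated with BSA (up to 800 nM) in PBS pH 7.4, fluorescence intensity compared against MIF titration.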

[4] = target: T2, Macrophage migration inhibitory factor (Homo sapiens); test: Competitive inhibition of C-terminal His-tagged recombinant human MIF expressed in Escherichia coli BL21 (DE3) up to 50 nM using varying levels of 4-HPP as substrate preincubated for 10 mins followed by substrate addition by Lineweaver-burk plot analysis; conditions: dose nM <=50, time 10.0 min
[5] = Half life of compound in pH 7.4 PBS buffer at 100 nM; format: physicochemical; conditions: pH 7.4, 0.1 µM
Method in brief: (§2)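 Fluorescence lifetime of 100 nM fluorophore in 1 mL PBS pH 7.4, measured alone or with 500 nM MIF.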

[6] = Half life of compound in pH 7.4 PBS buffer at 100 nM in presence of MIF; format: physicochemical; conditions: pH 7.4, 0.1 µM; method in brief: as §2
[7] = target: T2, Macrophage migration inhibitory factor (Homo sapiens); test: Binding affinity to C-terminal His-tagged recombinant human MIF expressed in Escherichia coli BL21 (DE3) assessed as fluorescence quenching at 50 nM in presence of CuSO4 by fluorescence assay
Method in brief: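 Indicator displacement setup (100 nM MIF, 50 nM fluorophore, PBS pH 7.4) run with Cu2+ ions up to 200 μM; fluorescence read at Ex/Em 355/455 nm.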

[8] = target: T2, Macrophage migration inhibitory factor (Homo sapiens); test: (§3) Binding affinity to C-terminal His-tagged recombinant human MIF expressed in Escherichia coli BL21 (DE3) assessed as inhibition of MIF interaction with MBP-fused human CD74 preincubated for 10 mins with CD74 followed by MIF addition and measured after 30 mins by ELISA; conditions: time 40.0 min
Method in brief: (§4)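 MIF (250 nM, 100 μL) coated overnight at 4 °C, blocked 1 h with 2% BSA; inhibitor (1–100 μM) premixed 10 min with 500 nM MBP–sCD74, added 30 min at room temperature; bound sCD74 detected with rabbit anti-CD74 then HRP anti-rabbit, 30 min each; DMSO = 100%, no sCD74 = 0%; mean ± SD, n = 3.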

[9] = target: T1, Macrophage migration inhibitory factor; test: as §3; method in brief: as §4
[10] = tested on: A549; test: Toxicity in human A549 cells assessed as reduction in cell viability up to 20 uM measured after 24 hrs by MTS assay; format: cell-based; conditions: a549, 24 h
Method in brief: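 A549 cells treated 24 h; viability read by MTS assay.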

[11] = tested on: A549; test: Inhibition of colony formation in human A549 cells at 2.5 to 10 uM incubated for 10 days by crystal violet staining based assay; format: functional, cell-based; conditions: dose microM 2.5-10, time 10.0 day
Method in brief: (§5)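 A549 seeded at 100 cells/well in RPMI with 10% FBS, overnight, then treated 10 days (0.2% DMSO final); fixed 4% paraformaldehyde, stained 0.5% crystal violet; colonies (>50 cells) counted vs 0.2% DMSO control; three independent experiments.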

[12] = target: T2, Macrophage migration inhibitory factor (Homo sapiens); test: Inhibition of MIF (unknown origin) cultured in human A549 cells assessed as reduction in MIF-induced ERk phosphorylation at 10 uM preincubated with MIF for 10 mins followed by cell addition and measured after 10 mins by Western blot analysis; format: cell-based; conditions: time 20.0 min
Method in brief: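 A549 (2 × 10^5/well) cultured overnight; 150 ng/mL endotoxin-free MIF preincubated 10 min with compound, then applied to cells 10 min at 37 °C (0.2% DMSO); lysates (30 μg protein) blotted; pERK/GAPDH ratio; four independent experiments.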

[13] = Solubility of compound in pH 7.4 phosphate buffer; format: physicochemical
Method in brief: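 Solubility measured in PBS pH 7.4.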

[14] = target: T1, Macrophage migration inhibitory factor; test: Inhibition of C-terminal His-tagged recombinant human MIF expressed in Escherichia coli BL21 (DE3) using 4-HPP as substrate preincubated for 10 mins followed by substrate addition by UV absorption spectrum analysis
[15] = target: T2, Macrophage migration inhibitory factor (Homo sapiens); test: Binding affinity to C-terminal His-tagged recombinant human MIF expressed in Escherichia coli BL21 (DE3) assessed as inhibition of MIF interaction with MBP-fused human CD74 up to 50 uM preincubated for 10 mins with CD74 followed by MIF addition and measured after 30 mins by ELISA; conditions: dose microM <=50, time 40.0 min
Method in brief: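 MIF (250 nM) coated on plates overnight at 4 °C, then blocked with 2% BSA for 1 h at RT. Inhibitor in DMSO premixed 10 min at RT with MBP–sCD74 (final 500 nM sCD74; inhibitor 1–100 μM), then added to wells for 30 min at RT. Bound sCD74 detected with rabbit anti-CD74 pAb and goat anti-rabbit HRP. No-inhibitor signal set to 100%, no-sCD74 signal to 0%. n = 3.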

[16] = tested on: A549; test: Inhibition of colony formation in human A549 cells at 100 uM incubated for 10 days by crystal violet staining based assay; format: functional, cell-based; conditions: time 10.0 day; method in brief: as §5
[17] = target: T1, Macrophage migration inhibitory factor; test: Displacement of 4'-(7-Hydroxy-2-oxo-2H-chromen-3-yl)-[1,1'-biphenyl]-4-carboxylic acid from C-terminal His-tagged recombinant human MIF expressed in Escherichia coli BL21 (DE3) preincubated for 10 mins followed by probe addition and measured after 10 mins by fluorescence assay
[18] = target: T2, Macrophage migration inhibitory factor (Homo sapiens); test: Inhibition of C-terminal His-tagged recombinant human MIF expressed in Escherichia coli BL21 (DE3) at 25 uM using 4-HPP as substrate preincubated for 10 mins followed by substrate addition by UV absorption spectrum analysis relative to control
[19] = target: T1, Macrophage migration inhibitory factor; test: Binding affinity to C-terminal His-tagged recombinant human MIF expressed in Escherichia coli BL21 (DE3) at 100 nM by fluorescence assay
Method in brief: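 Fluorescent indicator displacement in PBS pH 7.4. Compound preincubated with MIF 10 min at RT, then 7-hydroxycoumarin indicator added for another 10 min at RT. Final MIF 100 nM, indicator 50 nM, DMSO 2.5%. Fluorescence read at Ex/Em 355/455 nm. EC50 for fluorescence recovery from nonlinear fit, converted to Kd with a displacement equation using indicator KS. Three independent experiments.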

[20] = target: T2, Macrophage migration inhibitory factor (Homo sapiens); test: Binding affinity to C-terminal His-tagged recombinant human MIF expressed in Escherichia coli BL21 (DE3) assessed as fluorescence quenching at 200 nM by fluorescence assay; method in brief: as §1
[21] = Absorption property of the compound in pH 7.4 PBS buffer assessed as maximum absorption wavelength at 100 uM by UV-vis spectra analysis; format: physicochemical; conditions: pH 7.4, 100 µM
Method in brief: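 UV absorption spectra recorded at 100 μM compound in PBS pH 7.4 containing 5% (v/v) DMSO on a plate reader; wavelength of maximum absorbance taken.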

[22] = target: T2, Macrophage migration inhibitory factor (Homo sapiens); test: Binding affinity to C-terminal His-tagged recombinant human MIF expressed in Escherichia coli BL21 (DE3) at 100 nM in presence of 3-(3,4-Dimethoxyphenyl)-7-hydroxy-3,4-dihydro-2Hbenzo[e][1,3]oxazin-2-one by fluorescence assay
[23] = Emission property of the compound in pH 7.4 PBS buffer assessed as maximum emission wavelength at 200 nm by fluorescence spectra analysis; conditions: pH 7.4, 200 nM

Kd [1]: 0.016 µM
Ks [2]: 16 nM
Activity [3]: Not Active
inhibition [4]: Active
t1/2 [5]: 4.2 nanoseconds
t1/2 [6]: 4 nanoseconds
Activity [7]: Active
inhibition [8]: Dose-dependent effect
IC50 [9]: 36 µM
inhibition [12]: Active
solubility ([13]; buffer): 18.8 µg/mL (≈ 52.5 µM)
SMILES: O=C(O)c1ccc(-c2ccc(-c3cc4ccc(O)cc4oc3=O)cc2)cc1
Activity [10]: Non-Toxic
inhibition [11]: Active

IC50 [14]: 0.72 µM
Ki [14]: 0.48 µM
SMILES: O=c1oc2cc(O)ccc2cc1-c1ccc(I)cc1

IC50 [14]: 0.47 µM
Ki [14]: 0.31 µM
SMILES: O=c1oc2cc(O)ccc2cc1-c1ccc(Br)cc1

SMILES: COC(=O)CC1CC(c2ccc(O)cc2)=NO1 (stereo not given)
inhibition [15]: inactive
inhibition [16]: Active

IC50 [14]: 18.6 µM
Ki [14]: 12.4 µM
SMILES: CCOC(=O)c1cc2ccc(O)cc2oc1=O

IC50 [14]: 1.76 µM
Ki [14]: 1.17 µM
SMILES: O=c1oc2cc(O)ccc2cc1-c1ccccc1

IC50 [14]: 19.1 µM
Ki [14]: 12.7 µM
SMILES: O=c1oc2cc(O)ccc2cc1-c1ccccc1Cl

Kd [17]: 1.4 µM
solubility ([13]; phosphate buffer): 10.8 µg/mL (≈ 28 µM)
SMILES: O=C(NCc1cn(-c2ccc(O)c(F)c2)nn1)c1cc2cc(Cl)ccc2[nH]1

inhibition [18]: 12%
SMILES: O=C(NCc1ccccc1)c1cc2ccc(O)cc2oc1=O

SMILES: COc1ccc(N2Cc3ccc(O)cc3OC2=O)cc1OC
Kd [19]: 0.156 µM
Ki [14]: 0.1 µM
Kd [17]: 0.11 µM
inhibition [15]: inactive

Kd [17]: 4 µM
SMILES: Oc1ccc(-n2cc(-c3ccccn3)nn2)cc1

IC50 [14]: 0.92 µM
Ki [14]: 0.61 µM
SMILES: O=c1oc2cc(O)ccc2cc1-c1ccc(Cl)cc1

IC50 [14]: 2.78 µM
Ki [14]: 1.85 µM
SMILES: COc1ccccc1-c1cc2ccc(O)cc2oc1=O

IC50 [14]: 2.54 µM
Ki [14]: 1.69 µM
SMILES: O=c1oc2cc(O)ccc2cc1-c1ccc(F)cc1

IC50 [14]: 1.93 µM
Ki [14]: 1.29 µM
SMILES: O=c1oc2cc(O)ccc2cc1-c1cccc(Cl)c1

IC50 [14]: 0.69 µM
Ki [14]: 0.46 µM
SMILES: Cc1ccc(-c2cc3ccc(O)cc3oc2=O)cc1

IC50 [14]: 2.19 µM
Ki [14]: 1.46 µM
SMILES: O=c1oc2cc(O)ccc2cc1-c1ccc2ccccc2c1

inhibition [18]: 11%
SMILES: O=C(Nc1ccccc1)c1cc2ccc(O)cc2oc1=O

Ki [14]: 8 µM
Kd [17]: 5.6 µM
SMILES: COc1ccc(C(=O)N/N=C/c2ccc(O)c(F)c2)cc1

Kd [19]: 0.39 µM
Activity [20]: Active
Activity [21]: 340 nm
IC50 [14]: 0.56 µM
Activity [22]: inactive
Activity [23]: 460 nm
SMILES: COc1ccc(-c2cc3ccc(O)cc3oc2=O)cc1

IC50 [14]: 1.85 µM
Ki [14]: 1.23 µM
SMILES: COc1cccc(-c2cc3ccc(O)cc3oc2=O)c1

Kd [17]: 4.4 µM
SMILES: O=C(NCc1cn(-c2ccc(O)c(F)c2)nn1)c1cc2ccccc2[nH]1

Ki [14]: 0.44 µM
Kd [17]: 0.47 µM
solubility ([13]; phosphate buffer): 2.2 µg/mL (≈ 7.63 µM)
SMILES: Oc1ccc(-n2cc(-c3cc4ccccc4cn3)nn2)cc1

From ChEMBL document CHEMBL4699504, “7-Hydroxycoumarins Are Affinity-Based Fluorescent Probes for Competitive Binding Studies of Macrophage Migration Inhibitory Factor” (J Med Chem, 2020)
